Results filed as inconclusive are left out. Calls of active or inactive are those of the source.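 The calls were made as follows: active = duplicate-averaged calcium signal falling below the mean of the agonist-only control wells less 5 SD; inactive = the rest, inconclusive results apart.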
The molecules below were run on Transient receptor potential cation channel subfamily C member 4 (TRPC4beta), mouse (assay: blockers of DAMGO-driven mouse TRPC4 calcium entry – cell-based, HEK293 TRPC4beta/mu-opioid, Fluo-4 calcium flux, single concentration, SAR follow-up (AID 492988)). Details: DAMGO-evoked Fluo4 calcium flux, at 10 µM, hits give high values.
How it was run: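 system = HEK293 cells stably expressing TRPC4beta plus mu-opioid receptor | probe or stimulus = DAMGO, submaximal then ECmax | times = 110 s compound preincubation, 110 s submaximal DAMGO exposure | replicates = duplicate wells per compound | read-out = peak-minus-trough fluorescence over baseline, integrated ratio, mean % inhibition | detection = Fluo4 calcium-sensitive dye fluorescence, calcium flux | compound = single concentration per test compound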
Molecule `c1ccc(-c2cc(N3CCCC3)nc3ccccc23)cc1` has an inhibition of 79.9%.
With `Cc1cc(N2CC(C)CC(C)C2)nc2ccccc12` (centres undefined) the inhibition was 32.4% (inactive).
For `Cc1cc(N2CCCC(O)C2)nc2ccccc12` (centres undefined), the inhibition was 69.3%.
`Cc1cc(N2CCN(C)CC2)nc2ccccc12` was tested, and the inhibition was -157% (inactive).
With `Cc1ccnc(N2CCCC2)c1` the inhibition was 44.1%.
In the case of `Cc1cc(N2CCCCC2)nc2ccc(F)cc12`, the inhibition is reported as 72.9%.
For `COCCN(C)c1cc(C)c2ccccc2n1`, the inhibition was 24.5% (inactive).
Work on `Cc1cc(N2CCOCC2)nc2ccccc12` yielded an inhibition of 42.6%.
`Cc1cc(N2CCNCC2)nc2ccccc12` was tested, and the inhibition was -292% (inactive).
With `Cc1cc(N2CCC(C)CC2)nc2ccccc12` the inhibition was 91.6%.
`Cc1ccc2nc(N3CCCC3)cc(C)c2c1` gave an inhibition of 93%.
Work on `Cc1cc(N2CCCCC2)nc2ccccc12` yielded an inhibition of 90%.
For `Cc1cc(N2CCN(c3ccncc3)CC2)nc2ccccc12`, the inhibition was 29.5% (inactive).
`Cc1cc(N2CCCCC2)nc2c(C)cccc12` gave an inhibition of 46.4%.
In the case of `Cc1cc(N2CCN(c3ncccn3)CC2)nc2ccccc12`, the inhibition is reported as 6.42% (inactive).
In the case of `c1ccc(-c2cc(N3CCCCC3)nc3ccccc23)cc1`, the inhibition is reported as 55.9%.
For `Cc1cc(N2CCC[C@@H]2C)nc2ccccc12`, the inhibition was 90%.
`Cc1cc(N2CCOc3ccccc32)nc2ccccc12` showed an inhibition of 63%.
Work on `COc1ccccc1N1CCN(c2cc(C)c3ccccc3n2)CC1` yielded an inhibition of 72.2%.
For `FC(F)(F)c1cc(N2CCCC2)nc2ccccc12`, the inhibition was -10.6% (inactive).
With `Cc1ccnc(N2CCCC2)n1` the inhibition was 38% (inactive).
`CCc1ccc2nc(N3CCCC3)cc(C)c2c1` gave an inhibition of 91.5%.
For `Cc1cc(N2CCC(N3CCOCC3)CC2)nc2ccccc12`, the inhibition was 11.7% (inactive).
With `COc1ccc(N2CCN(c3cc(C)c4ccccc4n3)CC2)cc1` the inhibition was -82.8% (inactive).
In the case of `Cc1ccnc(N2CCCCC2)c1`, the inhibition is reported as 50.8%.
In the case of `Cc1cc(N2CCN(CC3CCCO3)CC2)nc2ccccc12` (centres undefined), the inhibition is reported as -51.3% (inactive).
In the case of `Cc1ccnc(N2CCCCC2)n1`, the inhibition is reported as 38.2% (inactive).
In the case of `Cc1cc(N(C)CCN(C)C)nc2ccccc12`, the inhibition is reported as -249% (inactive).
`FC(F)(F)c1cc(N2CCCCC2)nc2ccccc12` was tested, and the inhibition was 39.7% (inactive).
In the case of `Cc1cc(N2CCN(c3ccccc3C#N)CC2)nc2ccccc12`, the inhibition is reported as 42% (inactive).
`CCN(CC)c1cc(C)c2ccccc2n1` gave an inhibition of 61.2%.
In the case of `Cc1cc(N2CCCC2)nc2ccc(F)cc12`, the inhibition is reported as 91.3%.
In the case of `Cc1cc(N2CCCC2)nc2ccccc12`, the inhibition is reported as 84.9%.
Molecule `Cc1cc(N2CCCC2)nc2c(C)cccc12` has an inhibition of 70.1%.

— PubChem BioAssay AID492988 (Johns Hopkins Ion Channel Center, 2010)
